Article PMC2857698 (Biochemistry, 2010)

Key:
Eps15 EH2 = assay: ITC of Rsn5-NPF1 with Eps15 EH2; type: binding; conditions: protein concentration in the ITC cell increased to 0.5 mM
EH domain of EHD1 = assay: ITC of NPF peptides binding to EHD1 EH; design: species or system mouse; conditions: for Ka / TΔS / ΔG / ΔH / ΔS: 25 mM MOPS pH 7.0, 1 mM CaCl2
Procedure, shortened: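 Mouse EHD1 EH domain (V437–E534) expressed as a GST fusion, purified on glutathione resin and thrombin-cleaved on beads. Protein and peptides were dialysed at 4°C against 25 mM MOPS pH 7.0, 1 mM CaCl2, with KCl varied where applicable. ITC was run at 20°C unless stated (5–25°C), with 50–200 μM protein in the cell and peptide titrant 10-fold higher. Single-site fit gave Ka, n and ΔH; ΔG = −RTlnKa, and TΔS came from ΔG = ΔH − TΔS.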

- fold higher affinity than Rfp2-NPF2 (EH domain of EHD1; ITC, EHD1 EH): 100 fold
- Ka (EH domain of EHD1; ITC, 5.0 °C): 2.03e+06 M⁻¹
- TΔS (EH domain of EHD1; ITC, 5.0 °C): -0.9542 kcal/mol
- ΔG (EH domain of EHD1; ITC, 5.0 °C): -8.02 kcal/mol
- ΔH (EH domain of EHD1; ITC, 5.0 °C): -8.986 kcal/mol
- ΔS (EH domain of EHD1; ITC, 5.0 °C): −3.43 cal mol^−1 K^−1
- Ka (EH domain of EHD1; ITC, 10.0 °C): 1.71e+06 M⁻¹
- TΔS (EH domain of EHD1; ITC, 10.0 °C): -1.606 kcal/mol
- ΔG (EH domain of EHD1; ITC, 10.0 °C): -8.068 kcal/mol
- ΔH (EH domain of EHD1; ITC, 10.0 °C): -9.684 kcal/mol
- ΔS (EH domain of EHD1; ITC, 10.0 °C): −5.67 cal mol^−1 K^−1
- Ka (EH domain of EHD1; ITC, 15.0 °C): 1.1e+06 M⁻¹
- TΔS (EH domain of EHD1; ITC, 15.0 °C): -2.467 kcal/mol
- ΔG (EH domain of EHD1; ITC, 15.0 °C): -7.958 kcal/mol
- ΔH (EH domain of EHD1; ITC, 15.0 °C): -10.44 kcal/mol
- ΔS (EH domain of EHD1; ITC, 15.0 °C): −8.56 cal mol^−1 K^−1
- Ka (EH domain of EHD1; ITC, 20.0 °C): 814000 M⁻¹
- TΔS (EH domain of EHD1; ITC, 20.0 °C): -3.401 kcal/mol
- ΔG (EH domain of EHD1; ITC, 20.0 °C): -7.921 kcal/mol
- ΔH (EH domain of EHD1; ITC, 20.0 °C): -11.33 kcal/mol
- ΔS (EH domain of EHD1; ITC, 20.0 °C): −11.6 cal mol^−1 K^−1
- Ka (EH domain of EHD1; ITC, 20 °C, KCl 25.0 mM): 302000 M⁻¹
- TΔS (EH domain of EHD1; ITC, 20 °C, KCl 25.0 mM): -3.079 kcal/mol
- ΔH (EH domain of EHD1; ITC, 20 °C, KCl 25.0 mM): -10.42 kcal/mol
- ΔS (EH domain of EHD1; ITC, 20 °C, KCl 25.0 mM): −10.5 cal mol^−1 K^−1
- Ka (EH domain of EHD1; ITC, 20 °C, KCl 50.0 mM): 168000 M⁻¹
- TΔS (EH domain of EHD1; ITC, 20 °C, KCl 50.0 mM): -3.401 kcal/mol
- ΔG (EH domain of EHD1; ITC, 20 °C, KCl 50.0 mM): -7.002 kcal/mol
- ΔH (EH domain of EHD1; ITC, 20 °C, KCl 50.0 mM): -10.42 kcal/mol
- ΔS (EH domain of EHD1; ITC, 20 °C, KCl 50.0 mM): −11.6 cal mol^−1 K^−1
- Ka (EH domain of EHD1; ITC, 20 °C, KCl 75.0 mM): 115000 M⁻¹
- TΔS (EH domain of EHD1; ITC, 20 °C, KCl 75.0 mM): -3.548 kcal/mol
- ΔG (EH domain of EHD1; ITC, 20 °C, KCl 75.0 mM): -6.782 kcal/mol
- ΔH (EH domain of EHD1; ITC, 20 °C, KCl 75.0 mM): -10.34 kcal/mol
- ΔS (EH domain of EHD1; ITC, 20 °C, KCl 75.0 mM): −12.1 cal mol^−1 K^−1
- Ka (EH domain of EHD1; ITC, 20 °C, KCl 100.0 mM): 86500 M⁻¹
- TΔS (EH domain of EHD1; ITC, 20 °C, KCl 100.0 mM): -4.251 kcal/mol
- ΔG (EH domain of EHD1; ITC, 20 °C, KCl 100.0 mM): -6.616 kcal/mol
- ΔH (EH domain of EHD1; ITC, 20 °C, KCl 100.0 mM): -10.88 kcal/mol
- ΔS (EH domain of EHD1; ITC, 20 °C, KCl 100.0 mM): −14.5 cal mol^−1 K^−1
- Ka (EH domain of EHD1; ITC, 20 °C, KCl 125.0 mM): 65000 M⁻¹
- TΔS (EH domain of EHD1; ITC, 20 °C, KCl 125.0 mM): -4.046 kcal/mol
- ΔG (EH domain of EHD1; ITC, 20 °C, KCl 125.0 mM): -6.45 kcal/mol
- ΔH (EH domain of EHD1; ITC, 20 °C, KCl 125.0 mM): -10.5 kcal/mol
- ΔS (EH domain of EHD1; ITC, 20 °C, KCl 125.0 mM): −13.8 cal mol^−1 K^−1
- Ka (EH domain of EHD1; ITC, 20 °C, KCl 150.0 mM): 53000 M⁻¹
- TΔS (EH domain of EHD1; ITC, 20 °C, KCl 150.0 mM): -4.163 kcal/mol
- ΔG (EH domain of EHD1; ITC, 20 °C, KCl 150.0 mM): -6.331 kcal/mol
- ΔH (EH domain of EHD1; ITC, 20 °C, KCl 150.0 mM): -10.5 kcal/mol
- ΔS (EH domain of EHD1; ITC, 20 °C, KCl 150.0 mM): −14.2 cal mol^−1 K^−1
- Ka (EH domain of EHD1; ITC, 20 °C, KCl 300.0 mM): 24800 M⁻¹
- TΔS (EH domain of EHD1; ITC, 20 °C, KCl 300.0 mM): -4.369 kcal/mol
- ΔG (EH domain of EHD1; ITC, 20 °C, KCl 300.0 mM): -5.889 kcal/mol
- ΔH (EH domain of EHD1; ITC, 20 °C, KCl 300.0 mM): -10.26 kcal/mol
- ΔS (EH domain of EHD1; ITC, 20 °C, KCl 300.0 mM): −14.9 cal mol^−1 K^−1
- Ka (EH domain of EHD1; ITC, 20 °C, KCl 450.0 mM): 17800 M⁻¹
- TΔS (EH domain of EHD1; ITC, 20 °C, KCl 450.0 mM): -4.721 kcal/mol
- ΔG (EH domain of EHD1; ITC, 20 °C, KCl 450.0 mM): -5.696 kcal/mol
- ΔH (EH domain of EHD1; ITC, 20 °C, KCl 450.0 mM): -10.43 kcal/mol
- ΔS (EH domain of EHD1; ITC, 20 °C, KCl 450.0 mM): −16.1 cal mol^−1 K^−1
- Ka (EH domain of EHD1; ITC, 25.0 °C): 606000 M⁻¹
- TΔS (EH domain of EHD1; ITC, 25.0 °C): -4.056 kcal/mol
- ΔG (EH domain of EHD1; ITC, 25.0 °C): -7.881 kcal/mol
- ΔH (EH domain of EHD1; ITC, 25.0 °C): -11.94 kcal/mol
- ΔS (EH domain of EHD1; ITC, 25.0 °C): −13.6 cal mol^−1 K^−1
- non-electrostatic ΔG (EH domain of EHD1; from (Ka)ne, 20°C): -5.2 kcal/mol
- ΔCp (change in heat capacity upon binding) (EH domain of EHD1; from response of ΔH to temperature, 5 to 25°, ITC): −150 cal mol^−1 K^−1
Substance: Ac-GPSLNPFDEED-NH2 [Rsn5-NPF1]
- interaction detected by ITC (Eps15 EH2): unable to detect any interaction
